Molecules are shown by their SMILES.

Results on three compounds are retold here after ChEMBL document CHEMBL5653631, “A Potent and Selective ULK1 Inhibitor Suppresses Autophagy and Sensitizes Cancer Cells to Nutrient Stress” (iScience, 2018).

The target of experiment [1] is T1, Tyrosine-protein kinase TXK (Homo sapiens) (UniProt P42681).
T1 sequence (whole entry): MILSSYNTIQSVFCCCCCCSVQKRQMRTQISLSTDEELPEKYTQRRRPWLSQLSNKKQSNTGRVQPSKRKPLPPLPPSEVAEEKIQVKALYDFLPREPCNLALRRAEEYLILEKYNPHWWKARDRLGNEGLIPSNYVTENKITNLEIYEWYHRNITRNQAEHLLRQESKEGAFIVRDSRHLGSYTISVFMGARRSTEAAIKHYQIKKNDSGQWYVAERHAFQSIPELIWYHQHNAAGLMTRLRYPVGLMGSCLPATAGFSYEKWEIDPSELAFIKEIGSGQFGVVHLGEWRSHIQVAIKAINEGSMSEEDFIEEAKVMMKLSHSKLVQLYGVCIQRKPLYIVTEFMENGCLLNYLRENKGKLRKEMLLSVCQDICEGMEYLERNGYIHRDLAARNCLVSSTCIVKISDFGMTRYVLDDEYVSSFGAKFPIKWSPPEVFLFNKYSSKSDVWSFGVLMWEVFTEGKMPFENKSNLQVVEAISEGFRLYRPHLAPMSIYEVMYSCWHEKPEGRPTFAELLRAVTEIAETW
As to the kind of experiment: Inhibition of human recombinant TXK at 15 nM in presence of ATP by radiometric assay relative to control.

Experiment [2] has as its target [Pyruvate dehydrogenase (acetyl-transferring)] kinase isozyme 4, mitochondrial (Homo sapiens) (UniProt Q16654). Briefly: Inhibition of human recombinant PDHK4 at 15 nM related to control ULK1.
The target in experiment [3] is T2, Serine/threonine-protein kinase Chk1 (Homo sapiens) (UniProt O14757).
T2 sequence (whole entry): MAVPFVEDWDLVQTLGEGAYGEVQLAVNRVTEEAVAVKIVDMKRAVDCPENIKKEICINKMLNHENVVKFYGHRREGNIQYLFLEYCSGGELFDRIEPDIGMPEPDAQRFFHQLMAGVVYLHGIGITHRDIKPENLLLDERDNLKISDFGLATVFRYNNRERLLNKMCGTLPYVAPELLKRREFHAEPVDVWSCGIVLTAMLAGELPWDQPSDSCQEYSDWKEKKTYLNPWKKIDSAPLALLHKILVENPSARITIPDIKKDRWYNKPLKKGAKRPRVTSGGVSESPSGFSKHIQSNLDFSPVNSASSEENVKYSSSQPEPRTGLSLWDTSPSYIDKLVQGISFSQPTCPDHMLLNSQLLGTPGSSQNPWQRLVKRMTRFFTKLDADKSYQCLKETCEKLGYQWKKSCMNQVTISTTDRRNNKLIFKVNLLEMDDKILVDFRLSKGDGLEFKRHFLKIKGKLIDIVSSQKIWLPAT
Briefly: Inhibition of human recombinant CHK1 at 15 nM in presence of ATP by radiometric assay relative to control.

Experiment [4] concerns the target T3, Tyrosine-protein kinase ITK/TSK (Homo sapiens) (UniProt Q08881).
T3 sequence (whole entry): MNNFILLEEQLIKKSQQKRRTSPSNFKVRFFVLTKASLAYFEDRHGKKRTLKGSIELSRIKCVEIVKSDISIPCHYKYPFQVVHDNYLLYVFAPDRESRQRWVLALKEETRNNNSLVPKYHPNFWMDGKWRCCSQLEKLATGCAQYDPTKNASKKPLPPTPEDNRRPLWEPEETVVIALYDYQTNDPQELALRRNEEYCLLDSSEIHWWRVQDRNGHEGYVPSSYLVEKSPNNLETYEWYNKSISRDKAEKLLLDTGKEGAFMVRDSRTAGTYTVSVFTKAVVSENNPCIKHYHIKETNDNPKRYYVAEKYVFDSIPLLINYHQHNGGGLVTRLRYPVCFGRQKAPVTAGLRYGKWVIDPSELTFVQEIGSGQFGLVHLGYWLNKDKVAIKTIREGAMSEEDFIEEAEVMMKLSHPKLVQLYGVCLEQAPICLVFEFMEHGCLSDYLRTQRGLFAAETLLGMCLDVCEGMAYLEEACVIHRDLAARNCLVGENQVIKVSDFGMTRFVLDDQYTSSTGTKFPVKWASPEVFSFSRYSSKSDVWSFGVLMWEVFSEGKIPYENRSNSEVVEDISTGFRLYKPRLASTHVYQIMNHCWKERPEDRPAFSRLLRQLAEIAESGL
Briefly: Inhibition of human recombinant ITK at 15 nM in presence of ATP by radiometric assay relative to control.

The target in experiment [5] is Serine/threonine-protein kinase D2 (Homo sapiens) (UniProt Q9BZL6). Briefly: Inhibition of human recombinant PKD2 at 15 nM in presence of ATP by radiometric assay relative to control.
Chain of Serine/threonine-protein kinase D2 (Homo sapiens) (Q9BZL6 whole entry, looked up): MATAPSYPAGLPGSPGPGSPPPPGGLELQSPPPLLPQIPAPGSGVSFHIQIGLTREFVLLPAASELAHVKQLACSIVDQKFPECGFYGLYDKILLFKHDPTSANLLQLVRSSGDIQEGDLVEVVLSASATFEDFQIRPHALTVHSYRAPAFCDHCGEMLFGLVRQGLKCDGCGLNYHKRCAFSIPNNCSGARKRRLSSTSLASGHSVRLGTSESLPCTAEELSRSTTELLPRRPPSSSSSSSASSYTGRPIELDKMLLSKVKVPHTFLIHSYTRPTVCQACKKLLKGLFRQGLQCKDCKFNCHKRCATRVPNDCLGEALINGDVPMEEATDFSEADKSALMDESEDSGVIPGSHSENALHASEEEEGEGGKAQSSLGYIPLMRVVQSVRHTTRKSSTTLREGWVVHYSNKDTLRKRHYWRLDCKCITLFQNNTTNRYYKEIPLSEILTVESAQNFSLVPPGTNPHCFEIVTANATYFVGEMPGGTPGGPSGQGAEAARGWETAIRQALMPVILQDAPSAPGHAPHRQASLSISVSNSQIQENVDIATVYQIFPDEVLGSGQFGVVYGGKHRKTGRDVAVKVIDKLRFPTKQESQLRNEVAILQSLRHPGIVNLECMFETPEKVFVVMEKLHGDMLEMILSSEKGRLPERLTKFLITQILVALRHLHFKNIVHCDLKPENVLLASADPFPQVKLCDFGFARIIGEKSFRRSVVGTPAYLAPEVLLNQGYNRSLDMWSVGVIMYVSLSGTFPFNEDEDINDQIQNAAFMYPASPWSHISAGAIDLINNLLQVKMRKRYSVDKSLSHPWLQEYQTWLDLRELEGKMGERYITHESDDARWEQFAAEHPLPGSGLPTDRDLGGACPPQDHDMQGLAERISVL
In experiment [6] the target is Serine/threonine-protein kinase N1 (Homo sapiens) (UniProt Q16512). As to the kind of experiment: Inhibition of human recombinant PKN1 at 15 nM in presence of ATP by radiometric assay relative to control.
Chain of Serine/threonine-protein kinase N1 (Homo sapiens) (Q16512 2-942 limits assumed): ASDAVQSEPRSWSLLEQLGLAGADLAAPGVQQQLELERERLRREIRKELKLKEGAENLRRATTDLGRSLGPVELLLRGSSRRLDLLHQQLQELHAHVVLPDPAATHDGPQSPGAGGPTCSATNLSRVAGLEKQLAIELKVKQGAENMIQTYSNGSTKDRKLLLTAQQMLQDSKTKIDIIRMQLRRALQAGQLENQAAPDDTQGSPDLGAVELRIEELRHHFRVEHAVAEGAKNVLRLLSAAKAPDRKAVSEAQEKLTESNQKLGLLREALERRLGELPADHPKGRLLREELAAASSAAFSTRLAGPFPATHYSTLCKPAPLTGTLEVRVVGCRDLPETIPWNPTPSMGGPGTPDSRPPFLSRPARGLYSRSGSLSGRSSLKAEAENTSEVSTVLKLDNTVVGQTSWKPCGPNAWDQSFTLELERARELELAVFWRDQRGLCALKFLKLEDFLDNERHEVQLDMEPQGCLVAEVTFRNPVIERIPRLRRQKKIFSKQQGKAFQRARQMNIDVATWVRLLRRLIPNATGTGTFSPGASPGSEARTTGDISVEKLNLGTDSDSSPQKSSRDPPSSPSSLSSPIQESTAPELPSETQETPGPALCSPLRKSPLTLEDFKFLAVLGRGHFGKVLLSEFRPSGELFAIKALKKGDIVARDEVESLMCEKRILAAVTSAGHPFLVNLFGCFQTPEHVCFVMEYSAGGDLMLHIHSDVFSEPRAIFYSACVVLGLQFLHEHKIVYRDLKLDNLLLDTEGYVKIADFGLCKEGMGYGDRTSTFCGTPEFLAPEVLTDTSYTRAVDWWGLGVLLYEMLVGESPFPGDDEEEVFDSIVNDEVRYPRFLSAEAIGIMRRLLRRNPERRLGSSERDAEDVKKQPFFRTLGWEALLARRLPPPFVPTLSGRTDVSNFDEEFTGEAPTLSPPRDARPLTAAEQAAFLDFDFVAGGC
Experiment [7] addresses Serine/threonine-protein kinase WNK2 (Homo sapiens) (UniProt Q9Y3S1). Briefly: Inhibition of human recombinant Wnk2 at 40 nM related to control ULK1.
Experiment [8] has as its target Serine/threonine-protein kinase 26 (Homo sapiens) (UniProt Q9P289). As to the kind of experiment: Inhibition of human recombinant MST4 at 500 nM related to control ULK1.
Experiment [9] concerns the target RAC-gamma serine/threonine-protein kinase (Homo sapiens) (UniProt Q9Y243). As to the kind of experiment: Inhibition of human recombinant AKT3 at 500 nM in presence of ATP by radiometric assay relative to control. Put shortly:
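Panel of 327 recombinant human kinases in radiometric activity assays, each screened in duplicate at a single inhibitor concentration; percent activity remaining relative to vehicle control, percent inhibition taken as 100 minus activity remaining.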

The target in experiment [10] is T4, MAP kinase-activated protein kinase 5 (Homo sapiens) (UniProt Q8IW41).
T4 sequence (whole entry): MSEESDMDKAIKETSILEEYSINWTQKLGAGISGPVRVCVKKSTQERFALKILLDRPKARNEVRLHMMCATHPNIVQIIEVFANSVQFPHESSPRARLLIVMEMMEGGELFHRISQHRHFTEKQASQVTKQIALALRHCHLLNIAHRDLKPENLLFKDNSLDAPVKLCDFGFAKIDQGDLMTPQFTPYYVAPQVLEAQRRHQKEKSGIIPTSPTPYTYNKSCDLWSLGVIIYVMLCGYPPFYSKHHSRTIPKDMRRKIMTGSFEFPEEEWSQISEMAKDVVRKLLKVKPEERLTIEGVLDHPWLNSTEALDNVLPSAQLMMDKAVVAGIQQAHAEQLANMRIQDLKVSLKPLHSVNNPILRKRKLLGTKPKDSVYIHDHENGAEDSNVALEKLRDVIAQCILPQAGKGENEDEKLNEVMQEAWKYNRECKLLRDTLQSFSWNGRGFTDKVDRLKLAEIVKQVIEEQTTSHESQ
As to the kind of experiment: Inhibition of human recombinant MAPKAPK5 at 500 nM related to control ULK1.

Experiment [11] deals with Rho-associated protein kinase 2 (Homo sapiens) (UniProt O75116). As to the kind of experiment: Inhibition of human recombinant ROCK2 at 500 nM related to control ULK1.
Experiment [12] has as its target Serine/threonine-protein kinase MAK (Homo sapiens) (UniProt P20794). Briefly: Inhibition of human recombinant MAK at 500 nM related to control ULK1.

Chain of RAC-gamma serine/threonine-protein kinase (Homo sapiens) (Q9Y243 whole entry): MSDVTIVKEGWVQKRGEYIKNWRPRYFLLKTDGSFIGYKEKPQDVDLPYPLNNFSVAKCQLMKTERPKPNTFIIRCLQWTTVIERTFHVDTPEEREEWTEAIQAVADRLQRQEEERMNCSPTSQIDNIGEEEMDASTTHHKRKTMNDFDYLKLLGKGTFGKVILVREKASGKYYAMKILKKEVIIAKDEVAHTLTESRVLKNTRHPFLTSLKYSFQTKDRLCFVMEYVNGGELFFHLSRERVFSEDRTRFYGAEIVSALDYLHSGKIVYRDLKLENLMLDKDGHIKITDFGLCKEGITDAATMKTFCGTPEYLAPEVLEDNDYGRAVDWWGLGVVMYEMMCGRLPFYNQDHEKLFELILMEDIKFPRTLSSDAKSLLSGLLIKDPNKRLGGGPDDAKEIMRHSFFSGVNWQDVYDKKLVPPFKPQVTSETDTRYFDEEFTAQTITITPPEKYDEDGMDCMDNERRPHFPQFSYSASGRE
Chain of Serine/threonine-protein kinase MAK (Homo sapiens) (P20794 whole entry, looked up): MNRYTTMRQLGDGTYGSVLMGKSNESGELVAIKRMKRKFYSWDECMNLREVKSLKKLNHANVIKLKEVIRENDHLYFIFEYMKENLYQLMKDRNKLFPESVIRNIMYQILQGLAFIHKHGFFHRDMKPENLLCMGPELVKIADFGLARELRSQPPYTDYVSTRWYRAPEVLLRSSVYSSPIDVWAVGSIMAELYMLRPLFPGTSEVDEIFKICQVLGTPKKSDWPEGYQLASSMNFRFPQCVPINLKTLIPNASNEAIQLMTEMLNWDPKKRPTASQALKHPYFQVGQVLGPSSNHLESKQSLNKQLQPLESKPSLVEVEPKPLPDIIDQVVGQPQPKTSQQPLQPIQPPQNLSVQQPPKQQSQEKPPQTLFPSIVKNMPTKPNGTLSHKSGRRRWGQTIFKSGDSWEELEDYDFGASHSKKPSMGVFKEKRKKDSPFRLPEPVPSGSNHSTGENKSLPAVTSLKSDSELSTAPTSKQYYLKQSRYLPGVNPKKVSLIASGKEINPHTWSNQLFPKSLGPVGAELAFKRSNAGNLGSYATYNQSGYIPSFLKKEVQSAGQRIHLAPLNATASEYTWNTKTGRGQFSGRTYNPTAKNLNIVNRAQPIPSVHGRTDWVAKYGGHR
Chain of [Pyruvate dehydrogenase (acetyl-transferring)] kinase isozyme 4, mitochondrial (Homo sapiens) (Q16654 whole entry, looked up): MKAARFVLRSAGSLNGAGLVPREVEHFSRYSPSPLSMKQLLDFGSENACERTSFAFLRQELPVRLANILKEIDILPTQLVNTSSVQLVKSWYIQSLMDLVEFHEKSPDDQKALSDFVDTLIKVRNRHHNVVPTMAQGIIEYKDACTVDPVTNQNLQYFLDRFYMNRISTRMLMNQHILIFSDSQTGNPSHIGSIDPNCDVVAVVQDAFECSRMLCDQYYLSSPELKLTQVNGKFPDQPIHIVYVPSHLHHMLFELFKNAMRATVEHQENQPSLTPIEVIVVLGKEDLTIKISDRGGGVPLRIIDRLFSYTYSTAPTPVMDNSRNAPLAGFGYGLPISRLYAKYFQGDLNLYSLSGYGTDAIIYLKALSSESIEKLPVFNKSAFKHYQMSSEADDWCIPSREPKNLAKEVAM
Chain of Serine/threonine-protein kinase 26 (Homo sapiens) (Q9P289 2-416 limits assumed): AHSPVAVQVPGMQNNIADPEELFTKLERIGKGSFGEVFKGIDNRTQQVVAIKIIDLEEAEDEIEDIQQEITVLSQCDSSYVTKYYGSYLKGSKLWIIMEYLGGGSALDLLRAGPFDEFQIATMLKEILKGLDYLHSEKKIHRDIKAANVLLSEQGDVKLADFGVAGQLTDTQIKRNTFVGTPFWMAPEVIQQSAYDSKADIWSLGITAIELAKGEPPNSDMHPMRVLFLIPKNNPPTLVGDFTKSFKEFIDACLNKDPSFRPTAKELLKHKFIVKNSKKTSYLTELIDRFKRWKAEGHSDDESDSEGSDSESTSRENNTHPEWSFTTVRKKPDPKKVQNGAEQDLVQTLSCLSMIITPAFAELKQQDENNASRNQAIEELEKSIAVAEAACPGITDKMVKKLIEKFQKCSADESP

As a reminder, the inhibition is the share of the control response that was lost under treatment. Regarding `CC(C)[C@H](NC(=O)c1cc(-c2cnn3cc(-c4ccc(OCCN5CCCCC5)cc4)cnc23)cs1)C(F)(F)F`, the inhibition came to 59% in [1]; 0% in experiment [3]; 4% in experiment [4]; 0% in [5]; 0% in experiment [6]. In addition, in experiment [2], the fold change (FC) is 0.02.
For the compound `O=C(N[C@@H](C1CC1)C(F)(F)F)c1cc(-c2cnn3cc(-c4ccc(F)cc4)cnc23)cs1`, the fold change (FC) in experiment [7] came to 0.04.
Take `CNC(=O)c1ccccc1Oc1nc(Nc2cc(OC)c(OC)c(OC)c2)ncc1Br`: the fold change (FC) came to 0 in [8], 0 in [10], 0 in experiment [11] and 0.49 in experiment [12]. Besides, the inhibition in experiment [9] is 5%.
